Test [1] has as its target Glutamate receptor ionotropic, NMDA 2B (Rattus norvegicus) (UniProt Q00960). Nature of the test: Displacement of [3H]ifenprodil from Wistar rat cerebral cortex GluN2B receptor at 0.1 uM after 120 mins relative to control. The class given is tissue-based. The gist of the method: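 Male Wistar-derived rat cerebral cortex membranes (175 ± 25 g rats) in Tris-HCl pH 7.4. […] Filtration, washing and counting followed. Test compounds were run at three concentrations in duplicate, with 0.1 μM used for % inhibition.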

In test [2] the target is Glutamate receptor ionotropic, NMDA 2B (Rattus norvegicus, UniProt Q00960). Nature of the test: Displacement of [3H]ifenprodil from Wistar rat cerebral cortex GluN2B receptor after 120 mins. In kind it is tissue-based.
In test [3] the test system is Mus musculus. Nature of the test: Anticonvulsant activity in DBA/2 mouse assessed as prevention of audiogenic seizures at 100 umol/kg, ip administered 30 mins prior to testing. In kind it is functional, organism-based. Summed up:
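DBA/2 mice genetically prone to sound-induced seizures (8-12 g, 22-25 days old), groups of 10 of either sex. Dosed ip in fresh 50% DMSO/50% sterile saline, or vehicle alone. After 30 min, 60 s habituation under a dome, then auditory stimulus (12-16 kHz, 109 dB) for 60 s or until tonic extension. Latency to and incidence of wild running, clonus, tonic phases were scored; incidence compared by Fisher's exact test.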

Test [4] deals with Glutamate receptor ionotropic, NMDA 2B (Rattus norvegicus) (UniProt Q00960). The experiment in a line: Displacement of [3H]ifenprodil from Wistar rat cerebral cortex GluN2B receptor at 0.1 uM relative to control.

The text below walks through data of ChEMBL document CHEMBL3763100, “Structure-guided design of new indoles as negative allosteric modulators (NAMs) of N-methyl-D-aspartate receptor (NMDAR) containing GluN2B subunit” (Bioorg Med Chem, 2016).

SMILES strings stand for the structures. Active and inactive are the calls of the source. The calls are words filed in the database; no cut-off is given here.

Chain of Glutamate receptor ionotropic, NMDA 2B (Q00960 whole entry): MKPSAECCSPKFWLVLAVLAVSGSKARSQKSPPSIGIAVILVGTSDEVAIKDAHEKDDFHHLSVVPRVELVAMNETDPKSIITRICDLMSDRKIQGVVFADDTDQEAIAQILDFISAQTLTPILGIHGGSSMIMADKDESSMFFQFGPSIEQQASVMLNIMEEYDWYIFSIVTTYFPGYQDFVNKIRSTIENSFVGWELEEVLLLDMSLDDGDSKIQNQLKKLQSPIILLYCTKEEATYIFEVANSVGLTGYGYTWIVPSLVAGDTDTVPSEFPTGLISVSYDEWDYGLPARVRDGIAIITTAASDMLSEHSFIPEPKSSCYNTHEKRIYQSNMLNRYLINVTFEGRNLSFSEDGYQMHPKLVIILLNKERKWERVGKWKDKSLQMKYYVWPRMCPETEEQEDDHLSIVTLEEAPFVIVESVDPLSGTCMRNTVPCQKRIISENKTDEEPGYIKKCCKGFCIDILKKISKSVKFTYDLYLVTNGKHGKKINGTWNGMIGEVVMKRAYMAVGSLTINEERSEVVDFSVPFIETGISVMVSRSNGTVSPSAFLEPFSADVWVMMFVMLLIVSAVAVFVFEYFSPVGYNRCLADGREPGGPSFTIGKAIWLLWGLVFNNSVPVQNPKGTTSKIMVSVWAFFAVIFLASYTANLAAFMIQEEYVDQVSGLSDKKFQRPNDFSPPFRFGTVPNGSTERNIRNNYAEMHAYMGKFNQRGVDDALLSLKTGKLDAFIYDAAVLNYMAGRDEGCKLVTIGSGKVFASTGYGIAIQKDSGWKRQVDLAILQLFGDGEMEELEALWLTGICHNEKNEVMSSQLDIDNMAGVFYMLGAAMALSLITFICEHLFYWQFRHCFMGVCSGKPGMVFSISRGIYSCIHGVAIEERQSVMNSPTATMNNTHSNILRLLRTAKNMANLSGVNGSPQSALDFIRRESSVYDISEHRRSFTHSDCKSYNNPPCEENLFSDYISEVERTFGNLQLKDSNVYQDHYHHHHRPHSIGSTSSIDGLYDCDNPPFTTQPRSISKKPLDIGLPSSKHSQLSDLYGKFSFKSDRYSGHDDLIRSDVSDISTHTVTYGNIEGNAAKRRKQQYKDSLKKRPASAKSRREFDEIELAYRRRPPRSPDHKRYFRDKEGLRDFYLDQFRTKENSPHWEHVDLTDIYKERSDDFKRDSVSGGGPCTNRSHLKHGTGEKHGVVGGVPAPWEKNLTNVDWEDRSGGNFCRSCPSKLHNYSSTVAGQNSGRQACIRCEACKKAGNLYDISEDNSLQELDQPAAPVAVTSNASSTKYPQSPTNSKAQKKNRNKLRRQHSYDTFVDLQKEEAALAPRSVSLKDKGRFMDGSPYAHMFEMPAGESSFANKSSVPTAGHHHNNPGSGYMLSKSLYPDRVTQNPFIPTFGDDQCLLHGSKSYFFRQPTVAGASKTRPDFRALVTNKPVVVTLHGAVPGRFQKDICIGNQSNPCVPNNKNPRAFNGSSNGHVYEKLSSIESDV
Chain of Glutamate receptor ionotropic, NMDA 2B (Rattus norvegicus) (Q00960 27-1482 limits assumed): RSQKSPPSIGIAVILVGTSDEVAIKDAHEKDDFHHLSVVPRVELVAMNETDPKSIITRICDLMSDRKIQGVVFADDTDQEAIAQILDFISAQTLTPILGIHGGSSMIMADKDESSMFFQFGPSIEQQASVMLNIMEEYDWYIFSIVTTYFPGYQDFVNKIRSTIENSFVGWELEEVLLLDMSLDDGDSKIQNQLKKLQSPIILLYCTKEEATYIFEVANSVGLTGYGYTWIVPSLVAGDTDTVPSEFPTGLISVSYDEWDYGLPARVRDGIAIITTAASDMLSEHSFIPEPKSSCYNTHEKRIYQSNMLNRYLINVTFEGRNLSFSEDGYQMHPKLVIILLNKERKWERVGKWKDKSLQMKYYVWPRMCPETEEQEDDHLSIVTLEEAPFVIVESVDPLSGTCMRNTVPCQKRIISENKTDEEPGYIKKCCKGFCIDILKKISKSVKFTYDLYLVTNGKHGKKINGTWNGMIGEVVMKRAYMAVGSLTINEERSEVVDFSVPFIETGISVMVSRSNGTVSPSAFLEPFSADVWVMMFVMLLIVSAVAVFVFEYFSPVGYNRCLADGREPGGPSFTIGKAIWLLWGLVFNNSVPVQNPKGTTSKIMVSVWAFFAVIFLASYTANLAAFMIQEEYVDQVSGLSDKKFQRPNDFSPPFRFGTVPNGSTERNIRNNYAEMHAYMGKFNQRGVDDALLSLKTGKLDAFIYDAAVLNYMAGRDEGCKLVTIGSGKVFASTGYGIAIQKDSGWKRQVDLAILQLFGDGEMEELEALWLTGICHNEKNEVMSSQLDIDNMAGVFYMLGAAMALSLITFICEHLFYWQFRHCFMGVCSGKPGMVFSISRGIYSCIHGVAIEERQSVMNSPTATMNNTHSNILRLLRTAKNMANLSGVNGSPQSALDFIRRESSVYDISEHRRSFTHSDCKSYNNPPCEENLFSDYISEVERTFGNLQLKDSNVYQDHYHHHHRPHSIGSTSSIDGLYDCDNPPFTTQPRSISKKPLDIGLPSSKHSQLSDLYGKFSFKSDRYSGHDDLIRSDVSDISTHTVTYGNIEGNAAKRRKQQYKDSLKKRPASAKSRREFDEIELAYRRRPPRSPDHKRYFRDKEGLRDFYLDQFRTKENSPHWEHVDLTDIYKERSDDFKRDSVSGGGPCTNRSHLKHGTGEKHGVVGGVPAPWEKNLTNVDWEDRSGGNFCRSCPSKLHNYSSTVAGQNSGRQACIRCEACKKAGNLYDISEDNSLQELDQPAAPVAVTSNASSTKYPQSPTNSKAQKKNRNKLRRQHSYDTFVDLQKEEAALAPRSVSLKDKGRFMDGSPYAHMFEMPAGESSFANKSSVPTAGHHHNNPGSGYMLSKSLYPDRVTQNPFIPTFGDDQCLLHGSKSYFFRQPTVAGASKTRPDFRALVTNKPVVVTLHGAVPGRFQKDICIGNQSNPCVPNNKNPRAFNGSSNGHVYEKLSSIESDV

For `O=C(Cc1c[nH]c2ccc(O)cc12)N1CCC(Cc2ccc(F)cc2)CC1`, in test [1], the inhibition is 19%.

Take `COc1ccc(CC2CCN(CC(=O)c3c[nH]c4ccc(O)cc34)CC2)cc1`: in test [2], the concentration for half-maximal inhibition (IC50) was found to be 1.28 µM. For the same compound, the inhibition in test [1] came out at 16%.

In test [1], `O=C(CN1CCC(Oc2ccccc2)CC1)c1c[nH]c2ccc(O)cc12` registered an inhibition of 9%.

In the case of `Oc1ccc2[nH]cc(CCN3CCC(Cc4ccccc4)CC3)c2c1`, the inhibition in test [1] is 42%.

Take `CCc1ccc(CC2CCN(CC(=O)c3c[nH]c4ccc(O)cc34)CC2)cc1`: the outcome in test [3] was inactive. Further, in test [2], the IC50 worked out at 0.071 µM. The inhibition in test [1] amounted to 75%.

In turn, `O=C(Cc1c[nH]c2ccc(O)cc12)N1CCC(Cc2ccccc2)CC1` yielded an inhibition in test [1] of 5%.

Compound `O=C(CN1CCC(Cc2ccccc2)CC1)c1c[nH]c2ccc(O)cc12` gave an inhibition in test [4] of 75%.

For `Cc1ccc(CC2CCN(CC(=O)c3c[nH]c4ccc(O)cc34)CC2)cc1`, the outcome in test [3] was inactive. Besides, the IC50 in test [2] came out at 0.083 µM. Further, the inhibition in test [1] was determined as 66%.

In test [2], `Cc1ccc(CC2CCN(CC(=O)c3c[nH]c4ccc(O)cc34)CC2)cc1C` came in with a half-maximal inhibitory concentration (IC50) of 3.33 µM. Moreover, the inhibition in test [1] was under 5%.
